Bioassay records deposited in PubChem BioAssay by several laboratories.
Shown are actives, neighbours in structure and some others; about 1.9% of the full set was active somewhere.
GRK2 inh: blocks RNA aptamer binding to human GRK2; bead flow cytometry, FAM-aptamer displacement from GRK2; P25098; AID 488847; 0.59% of 330,000 active; inhibition of aptamer binding, % at 10 µM;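 active = inhibition of aptamer binding above 40%, roughly 3 SD of noise, on plates passing a quality check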;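 note: median bead fluorescence of bound FAM aptamer so fluorescent compounds give negative values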
SR-BI DiI-HDL act: enhances SR-BI lipid uptake from DiI-HDL; CHO ldlA[mSR-BI] cells, DiI-HDL uptake fluorescence, 3 h; 100 = double the neutral-control signal; activation, % at 12.5 µM; 0.096% of 320,000 active;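 active = mean replicate activation of at least 60% and every replicate at or above 60%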;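 note: 0% = median plate neutral-control signal and 100% = twice that signal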
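Material: SR-BI-overexpressing, LDLR-lacking CHO cells | Dosing: Single compound concentration, delivered by pin transfer | Probe or stimulus: Labelled HDL, 10 µg/mL | Signal: Bottom-read cell fluorescence after medium removal, ex 550/em 595 nm | Schedule: 3 h, 37 °C | Evaluation: HDL uptake via cellular fluorescence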
SR-BI DiI inh: inhibitors of mouse SR-BI mediated HDL lipid uptake. Q61009. ldlA[mSR-BI] CHO cells, DiI-HDL uptake fluorescence, 3 h. inhibition, % at 12.5 µM. 0.96% of 320,000 active. AID 488896;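 active = mean replicate inhibition of at least 70% and a set share of replicates each scoring 70 or more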;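 note: 0% = median of neutral control wells and 100% = median of positive control wells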
Target sequence (Q61009 whole entry, looked up): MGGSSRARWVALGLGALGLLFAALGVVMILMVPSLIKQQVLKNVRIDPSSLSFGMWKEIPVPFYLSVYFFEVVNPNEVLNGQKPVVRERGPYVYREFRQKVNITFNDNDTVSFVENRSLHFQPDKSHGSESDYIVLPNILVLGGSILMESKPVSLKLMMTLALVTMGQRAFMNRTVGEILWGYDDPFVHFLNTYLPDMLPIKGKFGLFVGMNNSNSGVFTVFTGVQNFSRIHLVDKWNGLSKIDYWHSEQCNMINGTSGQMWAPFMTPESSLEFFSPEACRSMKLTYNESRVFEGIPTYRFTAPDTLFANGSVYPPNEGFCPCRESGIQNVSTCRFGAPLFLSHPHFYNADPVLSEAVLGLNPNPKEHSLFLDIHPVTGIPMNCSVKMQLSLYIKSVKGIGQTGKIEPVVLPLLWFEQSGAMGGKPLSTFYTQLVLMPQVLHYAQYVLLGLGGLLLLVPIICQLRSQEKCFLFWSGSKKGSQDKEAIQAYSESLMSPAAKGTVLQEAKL
Rin1-Abl PPI inh: inhibitors of human Rin1-Abl protein interaction; TR-FRET Rin1/Abl binding, biochemical; AID 588664; 0.4% of 360,000 active; P00519+Q13671; inhibition, % at 7.35 µM; in the data active = inhibition above about 5%, passing the limit was not always enough
Rin1-Abl confirm: Rin1-Abl interaction inhibition confirmation | shares compounds with Rin1-Abl PPI inh | TR-FRET Rin1-Abl binding, purified proteins | inhibition, % at 7.35 µM | 49% of 1,300 active
GFP quench: quenches GFP fluorescence, counter-screen for Rin1-Abl inhibitors | inhibitors/quenchers counterscreen | inhibition, % at 6.75 µM | 8.5% of 1,300 active | shares compounds with Rin1-Abl PPI inh;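 note: ABL1-eGFP fusion protein alone without its partner RIN1-SBP; 0% = protein with vehicle and 100% = wells lacking protein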
GFP quench dose: quenches GFP in dose response, Rin1-Abl counter-screen. shares compounds with Rin1-Abl PPI inh. GFP fluorescence interference/quenching counterscreen. IC50, µM. 230 tested, under 10 active. AID 602182; call rule not given here;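 note: ABL1-eGFP fusion protein alone without its RIN1 binding partner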
Numbers without * were called inactive; nt = no result given; ! = not active in a repeat. Cut-off read from the data, not from the text of the source, unless noted: active = inhibition above about 6.5%; inactive = the rest.

SMILES	GRK2 inh	SR-BI DiI-HDL act	SR-BI DiI inh	Rin1-Abl PPI inh	Rin1-Abl confirm	GFP quench	others
CN(C(=O)c1ccc(NC(=O)Cc2ccc(NC(=O)C3CCN(C(=O)C4CCCCC4)CC3)cc2)cc1)C1CC1	2	-18	18	68*	66*	-1
CCOC(=O)c1sc2nc(C)nc(NCc3cccnc3)c2c1C	0	-10	10	-5	nt	nt
C[C@@H]1NC(=O)N[C@@H]1CCCCCC(=O)O	1	-1	1	92*	95*	0	GFP quench dose=>68
COc1cccc(NC(=O)CN2C(=O)CSc3ccc(S(=O)(=O)N4CCOCC4)cc32)c1	0	4	-4	6	nt	nt
CCOc1ccccc1NC(=O)COc1cccnc1[N+](=O)[O-]	4	-35	35	-2	nt	nt
CC(C)c1c(C(=O)Nc2ccccc2)c(-c2ccccc2)c(-c2ccc(F)cc2)n1CC[C@@H](O)C[C@@H](O)CC(=O)O	nt	nt	nt	1	nt	nt
Cc1ccc(S(=O)(=O)N2CCCCC2)cc1C(=O)NC1CCCCC1	4	4	-4	-2	nt	nt
O=C(OCC(=O)N1CCN(c2ccc(F)cc2)CC1)c1cnc2ccccc2n1	0	3	-3	-2	nt	nt
C[C@@H]1O[C@@H](Oc2c(-c3ccc(O)c(O)c3)oc3cc(O)cc(O)c3c2=O)[C@H](O)[C@H](O)[C@H]1O	4	-3	3	18*!	12*	3
CCCc1ccc(C(=O)/C=C/N(C)C)cc1	4	5	-5	-1	nt	nt
Cc1c(CC(=O)NCC(=O)NCC(=O)N[C@@H](Cc2ccccc2)C(=O)O)c(=O)oc2c(C)c(O)ccc12	nt	nt	nt	-1	nt	nt
C[C@@H]1CN([C@H](C)CO)S(=O)(=O)c2ccc(C#Cc3ccccc3F)cc2O[C@H]1CN(C)C(=O)c1ccc2c(c1)OCO2	nt	nt	nt	0	nt	nt
O=C(Nc1c[nH]c(=O)[nH]c1=O)c1cccc([N+](=O)[O-])c1	0	-8	8	2	nt	nt
CN(C(=O)c1ccc(NC(=O)Cc2ccc(NC(=O)C3CCCN(C(=O)C4CCCC4)C3)cc2)cc1)C1CC1 (stereo not drawn)	1	-56	56	13*	19*	2
O=C(NCc1ccccc1)C1CCCN(S(=O)(=O)c2ccc(-n3cnnn3)cc2)C1 (stereo not drawn)	2	17	-17	1	nt	nt
CN(CC(=O)Nc1ccc(N2CCOCC2)cc1)C(=O)CCCOc1ccc(Cl)cc1Cl	1	-10	10	11*	-2	0
Cc1cc(=O)oc2cc(OCC3CC(c4ccccc4)=NO3)ccc12 (stereo not drawn)	0	-23	23	11*	-5	-2
COc1ccccc1/C=C1/C(=O)N(c2ccccc2)N=C1C	3	-18	18	13*	1	-1
Cc1cccc(C)c1NC(=O)CCCCCC1NC(=O)NC1C (stereo not drawn)	13	2	-2	82*	91*	0	GFP quench dose=>68
O=C(NNC(=O)c1cccnc1)NC1CCCCC1	0	23	-23	1	nt	nt
CNCc1ccccc1Sc1ccc(O)c(O)c1	4	30	-30	12*	6.4*	0
c1ccc2c(CNc3ccc(CNc4ncn[nH]4)cc3)cccc2c1	0	-4	4	-3	nt	nt
O=C(Cn1nc(C(=O)O)c2ccccc2c1=O)Nc1cc(S(=O)(=O)N2CCCCC2)ccc1Cl	2	-17	17	4	nt	nt
COc1ccc(N2C(=O)CC(Sc3nccc(C)n3)C2=O)cc1 (stereo not drawn)	0	-4	4	-5	nt	nt
C=CCN=c1scc(-c2ccco2)n1/N=C/c1ccc(O)c(O)c1O	3	nt	nt	11*	6	7.3*
SMILES	GRK2 inh	SR-BI DiI-HDL act	SR-BI DiI inh	Rin1-Abl PPI inh	Rin1-Abl confirm	GFP quench	others
Cc1cccc(-n2c(C)nc3cc(C(=O)NCCN4CCOCC4)ccc32)c1	nt	nt	nt	-3	nt	nt
O=C(c1ccco1)N1CCN(Cc2cc(=O)c(OCc3ccccc3Cl)co2)CC1	2	-3	3	14*	10*	1
COc1ccccc1OCc1ccc(C(=O)N2CCN(C(=O)c3ccco3)CC2)cc1	2	-17	17	10*	21*	0	GFP quench dose=>68
COc1ccc(OC)c(/C=C/C(=O)Nc2cccc(S(=O)(=O)NC3=NCCCCC3)c2)c1	4	-65	65	-2	nt	nt
CC1(c2nnc(-c3ccncc3)o2)CC(c2ccc(Cl)cc2)=NO1 (stereo not drawn)	1	15	-15	17*	23*	-2
O=C(Nc1ccccc1Cl)C1CC(=O)N(c2ccccc2)C1 (stereo not drawn)	0	-3	3	-1	nt	nt
COc1ccc(-n2ncc3c(N4CCCCC4)ncnc32)cc1	1	-9	9	6.1*	-4	1
Cc1[nH]n(-c2ccccc2)c(=O)c1C(c1ccc(C(=O)O)cc1)c1c(C)[nH]n(-c2ccccc2)c1=O	2	7	-7	17*	0	2
C[C@H](NC(=O)c1ncn2c1c(=O)[nH]c1ccc(Br)cc12)c1ccccc1	nt	nt	nt	7.9*	-22	0
CN1C[C@@H]2[C@@H]3C(=O)N(Cc4ccccc4)C(=O)[C@@H]3[C@](C)(C1=O)N2C(=O)c1ccc(Br)cc1	nt	17	-17	1	nt	nt
C[C@H](CO)N1C[C@H](C)[C@@H](CN(C)S(=O)(=O)c2ccc(F)cc2)Oc2ccc(NC(=O)C3CC3)cc2C1=O	2	10	-10	14*	14*	1
COc1ccc(S(=O)(=O)N(C)C[C@H]2Oc3ccc(NC(=O)CCC(F)(F)F)cc3C(=O)N([C@H](C)CO)C[C@@H]2C)cc1	2	-3	3	16*	15*	-1
CNc1nc(-c2ccc3c(c2)CCN3C(=O)c2ccccc2C)cs1	1	-56	56	0	nt	nt
Cc1cc(C(C)(C)C)c(OC(=O)[C@@H]2OC(c3ccccc3)=C[C@H]2c2ccccc2)c(C(C)(C)C)c1	3	5	-5	1	nt	nt
CC1(C)C(=O)OC(c2c(F)c(F)c(F)c(F)c2F)C2(CCCCC2)C1=O (stereo not drawn)	0	-77	77*	7.5*	-2	1
O=C(CN1CCN(S(=O)(=O)c2cccc(Cl)c2)CC1)NCC1(N2CCOCC2)CCCCC1	0	15	-15	-1	nt	nt
CN(C)c1ccc(CNC(=O)C2(C)Cc3c(-c4cccc(C(N)=O)c4)ccnc3O2)cc1 (stereo not drawn)	nt	nt	nt	16*	8.3*	2
Cc1c(S(=O)(=O)N2CCN(C(=O)c3ccco3)CC2)c(=O)n(C)c(=O)n1C	0	14	-14	8.2*	-1	0
O=C(N1CCOCC1)N1[C@H](COCc2ccccc2)C=CS1(=O)=O	nt	nt	nt	10	nt	nt
COc1ccccc1C(=O)Nc1ccc(C(=O)N2CCCCC2)cc1	7	-41	41	14*	13*	0
Cc1onc(-c2ccccc2)c1C(N)=O	2	-10	10	-2	nt	nt
CCN(CC)c1ncnc2c1ncn2[C@H]1CN(Cc2ccncc2)C[C@@H](CO)O1	nt	nt	nt	7.7*	-3	0
